In publication PMC11066580 (Inorganic chemistry, 2024):

Key:
CTSB = CTSB (Mus musculus, UniProt P10605); assay: Cathepsin activity in lysates of treated 4T1 cells, substrate Z-Arg-Arg-AMC; assay type: cell-based, murine; settings: 1 μM, 4 h, then 1 h, relative to vehicle control
Summary of the method: (§1)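 4T1 cells were given vehicle, 1 μM test compound, or 1 μM E64d (permeable positive control) for 4 h. Medium was then replaced, and cells received green light (520–525 nm) for 10 min or were kept dark, then incubated 1 h. Substrate 100 μM final; AMC fluorescence (ex 360/em 430 nm) read every 30 s for 5 min at 37 °C; % activity vs vehicle.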

cysteine cathepsins = assay: Cathepsin activity in lysates of treated 4T1 cells, substrate Z-Phe-Arg-AMC; assay type: cell-based, murine; settings: 1 μM, 4 h, then 1 h, relative to vehicle control
Summary of the method: as §1

[1] = Preliminary phototoxicity screen with green light; assay type: cell-based; settings: green light (520–525 nm); data not shown

Sequence of CTSB (P10605 80-339): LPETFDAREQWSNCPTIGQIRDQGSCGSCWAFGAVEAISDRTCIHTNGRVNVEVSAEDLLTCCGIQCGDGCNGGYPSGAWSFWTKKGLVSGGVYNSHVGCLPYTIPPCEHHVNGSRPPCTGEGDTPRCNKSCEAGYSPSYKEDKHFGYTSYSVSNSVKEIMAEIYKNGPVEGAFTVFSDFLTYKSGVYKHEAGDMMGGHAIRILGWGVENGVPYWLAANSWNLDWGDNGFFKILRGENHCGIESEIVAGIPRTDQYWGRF

Percent activity of cysteine cathepsins, substrate Z-Arg-Arg-AMC, Dark (CTSB; dark)	Percent activity of cysteine cathepsins, substrate Z-Arg-Arg-AMC, Light (CTSB; green light 10 min)	Compound	Percent activity of cysteine cathepsins, substrate Z-Phe-Arg-AMC, Dark (cysteine cathepsins; dark)	Percent activity of cysteine cathepsins, substrate Z-Phe-Arg-AMC, Light (cysteine cathepsins; green light 10 min)	phototoxicity in preliminary screen [1]
<5%	<5%	CCOC(=O)[C@H]1O[C@@H]1C(=O)N[C@@H](CC(C)C)C(=O)NCCC(C)C [Compound E64d]	18 ± 4%	21 ± 4%	–
–	–	[Ru(dppn)(dqpy)-(py)](PF6)2	–	–	showed phototoxicity
